PubChem BioAssay
Inconclusive results are not listed.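 Rule for the calls, unless noted: active = cell viability at or below a set limit in both duplicate runs, the limit being the all-compound median minus 4 SD (cut at about 23% in these data, passing the limit was not always enough); inconclusive = no clear call, values can overlap the other calls; inactive = the rest.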

What was measured:
[1] = S. cerevisiae growth inhibition in permissive medium (OD615), pilot counter-assay for S. cerevisiae lifespan shortening project, permissive growth control (AID 705;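 active = growth inhibition above 25% in both replicates, a cutoff set 3 SD above the mean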); settings: OD615, 24 h, at 10 µM, active compounds read high
Procedure, shortened: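 Timing: 24 h exposure, 30 °C / Material: Saccharomyces cerevisiae strain carrying genetically modified DeaD replicative-lifespan system / Signal: OD at 615 nm / Compound: 10 µM single dose, 0.25% DMSO / Medium: SC raffinose/galactose permissive medium / Evaluation: reduction in yeast growth (OD615)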

[2] = S. cerevisiae growth inhibition in restrictive medium, OD615, pilot screen, restrictive growth control, yeast lifespan reduction project (AID 706;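 active = growth inhibition above a set limit, 3 SD over mean compound inhibition, in both replicates, cut at about 43% in these data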;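 note: modified DeaD lifespan yeast strain shifted to restrictive glucose medium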); settings: OD615, 48 h, at 10 µM, active compounds read high
Procedure, shortened: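 System: Engineered S. cerevisiae DeaD strain | Detection: OD615 | Buffer or medium: CSMM-D glucose medium | Doses: 10 µM compound, 0.25% DMSO | Timing: 4 h pre-growth plus 48 h compound exposure, 30 °C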

[3] = doxorubicin toxicity protection in MRP-1 cells – H69AR cells, CellTiter-Glo, duplicate, MRP-1 activator project, pilot screen (AID 807;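 active = viability increase at or above a cutoff of the median across tested compounds plus 3 SD, cut at about 8.5% in these data, passing the limit was not always enough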;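 note: compound pretreatment 18-22 h then 72 h combined with doxorubicin; 0% = doxorubicin alone and 100% = vehicle without doxorubicin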); settings: H69AR viability with doxorubicin, CellTiter-Glo luminescence; at 10 µM; active compounds read high
[4] = viability of HCT116 without oncogenic beta-catenin – human colon tumor cells, pilot screen (AID 823); settings: HCT116 beta-catenin knockout viability, CellTiter-Glo, 60 h; at 10 µM; active compounds read low;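 note: 0% = wells killed by 20 µM Hyamine and 100% = untreated DMSO cell wells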
[5] = viability of PTEN-null HCT116 cells – cell-based, HCT116 clonal line, CellTiter-Glo, pilot screen (AID 824;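 active = viability at or below 27.92% in each of two runs, the all-compound median minus 4 SD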;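 note: 0% = 20 µM Hyamine control and 100% = vehicle cell control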); settings: HCT116 PTEN-deleted viability, 60 h, at 10 µM, active compounds read low
[6] = RAM pathway blockade in budding yeast – dse1pr::URA3 reporter, 5-FOA selection, pilot screen (AID 869;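 active = inhibition over a set limit, the all-compound mean plus 3 SD, in both replicate runs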;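 note: 0% = DMSO wells with no growth and 100% = 10 µM 1-NA-PP1 with full growth; RAM network block rescues cells from 5-FOA so hits raise OD615 growth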); settings: S. cerevisiae dse1pr::URA3 5-FOA growth, OD615, 2 d; at 10 µM; active compounds read high; strain carries analog-sensitive mutant Cbk1 kinase
[7] = RAM signaling pathway blockade in yeast – S. cerevisiae, Pdr1DBD-CYC8 efflux-inhibited sensitized strain, primary screen (AID 1298;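 active = RAM network inhibition above 8.4% in each of two replicates, 3 SD over the compound average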;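 note: 0% = DMSO untreated cells without growth and 100% = 10 µM 1-NA-PP1 full growth; higher means more yeast growth rescued from 5-FOA killing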); settings: S. cerevisiae cbk1-as DSE1-URA3 strain, 5-FOA growth OD615, 2 d; at 50 µM; active compounds read high

Cn1cc(S(=O)(=O)Nc2ccc(F)cc2F)c(=O)n(C)c1=O
inactive: growth inhibition [1] -11.6% | growth inhibition [2] 0.815% | viability increase [3] 0.9% | viability [4] 98.8% | viability [5] 95% | inhibition [6] 1.39% | RAM network inhibition [7] 1.28%

CC(C)Oc1ccc(/C(O)=C2/C(=O)C(=O)N(CCCN3CCOCC3)C2c2ccncc2)cc1 (configuration not stated)
inactive: growth inhibition [1] -3.48% | growth inhibition [2] -4.07% | viability increase [3] -3.89% | viability [4] 93.3% | viability [5] 89.3% | inhibition [6] 0.95% | RAM network inhibition [7] -0.41%

COc1ccccc1NC(=O)c1ccc(S(=O)(=O)N2CCCC2)cc1
inactive: growth inhibition [1] -5.88% | growth inhibition [2] -5.9% | viability increase [3] 0.68% | viability [4] 114% | viability [5] 94.9% | inhibition [6] 2.33% | RAM network inhibition [7] 2.32%

CCOC(=O)N1CCC(N2CC34C=CC(O3)C(C(=O)Nc3ccc(C)cc3)C4C2=O)CC1 (configuration not stated)
inactive: growth inhibition [1] -0.385% | growth inhibition [2] -0.16% | viability increase [3] 1.43% | viability [4] 100% | viability [5] 102% | inhibition [6] 1.33% | RAM network inhibition [7] 2.54%

CCOC(=O)N1CCN(C(=O)c2cc3c(=O)n(C)c4ccccc4c3n2C)CC1
inactive: growth inhibition [1] -9.54% | growth inhibition [2] 1.15% | viability increase [3] -2.85% | viability [4] 94.6% | viability [5] 89.9% | inhibition [6] 1.31% | RAM network inhibition [7] 0.42%

Cc1nc2ccc(S(=O)(=O)NC(C(=O)N3CCC(C)CC3)C(C)C)cc2s1 (configuration not stated)
inactive: growth inhibition [1] -13.4% | growth inhibition [2] -2.64% | viability increase [3] -2.02% | viability [4] 93.9% | viability [5] 89% | inhibition [6] 2.38% | RAM network inhibition [7] 2.55%

Cc1ccc(C)c(Cn2c(CN(C)Cc3ccccc3)nc3c2c(=O)n(C)c(=O)n3C)c1
inactive: growth inhibition [1] -0.27% | growth inhibition [2] -21.5% | viability increase [3] -6.57% | viability [4] 71.7% | viability [5] 61.5% | inhibition [6] 2.2% | RAM network inhibition [7] 2.51%

O=P(O)(CN1CCCCC1)C1CCCCC1O (configuration not stated)
inactive: growth inhibition [1] -11.2% | growth inhibition [2] -3.29% | viability increase [3] -1.71% | viability [4] 105% | viability [5] 104% | inhibition [6] 0.06% | RAM network inhibition [7] 1.57%

Cc1cc(C)nc(SCC(=O)N2CCCCC2)n1
inactive: growth inhibition [1] -13.6% | growth inhibition [2] -20% | viability increase [3] 0.71% | viability [4] 97.4% | viability [5] 101% | inhibition [6] 2.34% | RAM network inhibition [7] 0.74%

CCn1c2ccccc2c2nnc(SCC(=O)c3ccccc3)nc21
inactive: growth inhibition [1] -1.37% | growth inhibition [2] 13.5% | viability increase [3] -2.35% | viability [4] 94.8% | viability [5] 90.7% | inhibition [6] 2.33% | RAM network inhibition [7] 6.1%

Cc1noc(C)c1S(=O)(=O)N1CCN(C(c2ccccc2)c2ccc(Cl)cc2)CC1 (configuration not stated)
inactive: growth inhibition [1] -1.19% | growth inhibition [2] -0.625% | viability increase [3] 0.02% | viability [4] 66.3% | viability [5] 67.5% | inhibition [6] 1.61% | RAM network inhibition [7] 7.2%

Cc1oc2cc(O)ccc2c(=O)c1Oc1ccccc1Br
inactive: growth inhibition [1] -15.9% | growth inhibition [2] -12.2% | viability increase [3] -3.45% | viability [4] 94% | viability [5] 84.4% | inhibition [6] 1.68% | RAM network inhibition [7] 2.42%

O=C(CN1CCOc2ccccc21)NCc1ccco1
inactive: growth inhibition [1] -11.6% | growth inhibition [2] -14.4% | viability increase [3] -4.51% | viability [4] 88.1% | viability [5] 82.9% | inhibition [6] 0.09% | RAM network inhibition [7] 0.05%

CC12CCC(C(=O)Nc3ccc4c(c3)OCCO4)(OC1=O)C2(C)C (configuration not stated)
inactive: growth inhibition [1] -20.5% | growth inhibition [2] -5.64% | viability increase [3] -0.01% | viability [4] 93.7% | viability [5] 97.8% | inhibition [6] 1.28% | RAM network inhibition [7] -0.36%

CC/C(=C\C(=O)c1ccncc1)Nc1ccc(O)cc1
inactive: growth inhibition [1] -4.59% | growth inhibition [2] 8.96% | viability increase [3] -3.41% | viability [4] 92.8% | viability [5] 83.7% | inhibition [6] 1.58% | RAM network inhibition [7] 2.31%

Nc1nc(SCC(=O)N2CCCc3ccccc32)n(-c2ccccc2)n1
inactive: growth inhibition [1] -4.37% | growth inhibition [2] 0.05% | viability increase [3] -4.68% | viability [4] 108% | viability [5] 99.3% | inhibition [6] 2.67% | RAM network inhibition [7] 6.67%

Cc1ccccc1N1C(=O)c2sc3nc4c(c(=O)n3c2C1=O)CCC4
inactive: growth inhibition [1] 4.62% | growth inhibition [2] 25.2% | viability increase [3] -4.72% | viability [4] 97% | viability [5] 96.8% | inhibition [6] 1.5% | RAM network inhibition [7] 2.56%

CCN1CCN(C(=O)c2cc3c(-c4ccc(Cl)cc4)nn(C)c3s2)CC1
inactive: growth inhibition [1] -4.23% | growth inhibition [2] 16% | viability increase [3] -7.68% | viability [4] 38.5% | viability [5] 52.7% | inhibition [6] 2.21% | RAM network inhibition [7] 1.3%

CCCOC(=O)c1ccc(NC(=O)c2ccoc2C)cc1
inactive: growth inhibition [1] -3.79% | growth inhibition [2] 1.33% | viability increase [3] 0.94% | viability [4] 75.5% | viability [5] 78% | inhibition [6] 2.72% | RAM network inhibition [7] 4.37%

CCN1CCN(c2cc(=O)n(C3CCCCC3)c(=O)[nH]2)CC1
inactive: growth inhibition [1] -13.3% | growth inhibition [2] -10.1% | viability increase [3] 0.11% | viability [4] 104% | viability [5] 102% | inhibition [6] 1.2% | RAM network inhibition [7] 2.53%

COc1ccc(NC(=O)c2c(-c3ccccc3)noc2C)c(OC)c1
inactive: growth inhibition [1] -16% | growth inhibition [2] -30.3% | viability increase [3] -1.79% | viability [4] 97.4% | viability [5] 92.6% | inhibition [6] 0.895% | RAM network inhibition [7] 3.75%

CCOc1ccc(OCC)c(Nc2cc(C)nc3nc(C)nn23)c1
inactive: growth inhibition [1] -13.3% | growth inhibition [2] -2.15% | viability increase [3] -6.5% | viability [4] 53.1% | viability [5] 46.6% | inhibition [6] 0.055% | RAM network inhibition [7] 6.18%

CC(=O)Oc1ccc(C(=O)Nc2nnc(C)s2)cc1
inactive: growth inhibition [1] -10.4% | growth inhibition [2] -4.59% | viability increase [3] -2.2% | viability [4] 100% | viability [5] 104% | inhibition [6] 2.9% | RAM network inhibition [7] -0.78%

O=C1CN(C(=O)COc2ccccc2)CCN1
inactive: growth inhibition [1] -14.3% | growth inhibition [2] -15.5% | viability increase [3] -1.4% | viability [4] 99.3% | viability [5] 96.8% | inhibition [6] 1.35% | RAM network inhibition [7] -0.43%

COc1ccc(S(=O)(=O)N2CCN(C)CC2)cc1C
inactive: growth inhibition [1] -15.1% | growth inhibition [2] -4% | viability increase [3] 1.37% | viability [4] 88.4% | viability [5] 92.1% | inhibition [6] 3.29% | RAM network inhibition [7] 3.02%

COC(=O)Nc1c(C(=O)OC)cc(OC)c(OC)c1OC
inactive: growth inhibition [1] -3.62% | growth inhibition [2] -6.57% | viability increase [3] -2.87% | viability [4] 94.7% | viability [5] 97.4% | inhibition [6] -0.495% | RAM network inhibition [7] 4.86%

CCCc1cc(C(=O)Nc2cc(OC)c(Cl)cc2OC)no1
inactive: growth inhibition [1] -4.69% | growth inhibition [2] 4.3% | viability increase [3] -4.41% | viability [4] 89.5% | viability [5] 88.8% | inhibition [6] 0.45% | RAM network inhibition [7] 7.36%

O=C(CN1CCN(c2ncccn2)CC1)N1CCN(C(c2ccccc2)c2ccccc2)CC1
inactive: growth inhibition [1] -1.1% | growth inhibition [2] -2.38% | viability increase [3] -3.26% | viability [4] 84.8% | viability [5] 85% | inhibition [6] 1.64% | RAM network inhibition [7] 0.61%

Cc1cc2c3nonc3ccc2n1-c1ccccc1
inactive: growth inhibition [1] -16.1% | growth inhibition [2] -15% | viability increase [3] -2.59% | viability [4] 83% | viability [5] 86% | inhibition [6] 0.9% | RAM network inhibition [7] 6.15%

Cc1cc(C)nc(SCC(=O)OCN2C(=O)c3ccccc3C2=O)n1
inactive: growth inhibition [1] -19.7% | growth inhibition [2] -18.3% | viability increase [3] -1.63% | viability [4] 91.6% | viability [5] 91.6% | inhibition [6] 0.15% | RAM network inhibition [7] 3.15%

CCSc1nnc2c(n1)OC1(CCCC1)Nc1ccccc1-2
inactive: growth inhibition [1] -13.8% | growth inhibition [2] -3.69% | viability increase [3] -0.51% | viability [4] 97.3% | viability [5] 93.5% | inhibition [6] 1.45% | RAM network inhibition [7] 5.92%

Cn1c(=O)[nH]c(=O)c2[nH]c(CN3CCN(Cc4ccccc4)CC3)nc21
inactive: growth inhibition [1] -9.19% | growth inhibition [2] -10% | viability increase [3] -0.77% | viability [4] 104% | viability [5] 99.5% | inhibition [6] 0.395% | RAM network inhibition [7] 1.09%

COc1ccc(OC)c(CNC(=O)CCc2nc(-c3cccs3)no2)c1
inactive: growth inhibition [1] 2.87% | growth inhibition [2] 11.3% | viability increase [3] -2.92% | viability [4] 98% | viability [5] 93.4% | inhibition [6] 1.71% | RAM network inhibition [7] 2.56%

COc1ccc(N(CC(=O)N2CCc3ccccc3C2)S(=O)(=O)c2c(C)[nH]c(=O)[nH]c2=O)cc1
inactive: growth inhibition [1] -5.04% | growth inhibition [2] -13% | viability increase [3] -1.83% | viability [4] 110% | viability [5] 99.5% | inhibition [6] 2.77% | RAM network inhibition [7] 3.41%

CSc1nnc(Cn2c(=O)sc3ccccc32)n1-c1ccccc1C
inactive: growth inhibition [1] -14.4% | growth inhibition [2] -4% | viability increase [3] -2.05% | viability [4] 97.2% | viability [5] 96.7% | inhibition [6] 1.73% | RAM network inhibition [7] 2.76%

Fc1ccc(CN2CCCCCCC2)cc1F
inactive: growth inhibition [1] -3.83% | growth inhibition [2] -9.1% | viability increase [3] -3.13% | viability [4] 92.2% | viability [5] 95.7% | inhibition [6] -0.325% | RAM network inhibition [7] 0.52%
